Among the data in ChEMBL document CHEMBL1122253, “Optically active catecholimidazolines: a study of steric interactions at alpha-adrenoreceptors” (1983) are pED50 and IA values, retold here.

For assay [1], the species on record is Rattus norvegicus. Briefly: Negative Log of ED50 used to stimulate alpha adrenergic activity in rat aorta.
For assay [2], the species on record is Rattus norvegicus. Briefly: Relative value for maximum contraction (10e-5 = 1.0, phenylephrine) of rat aorta. In kind it is functional. In a few lines: (§1)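 Thoracic aorta: the 2-cm segment distal to the first intercostal artery, cut into strips at 75–80° to the lumen. Strips kept in PSS gassed with 95% O2/5% CO2 […], under 2-g tension with isometric force recording. After 1 h equilibration, one half-maximal phenylephrine challenge, then 1 h re-equilibration. Cumulative concentration-effect curves used about threefold steps, with washout and at least 1 h between curves.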

The species entered for assay [3] is Rattus norvegicus. Briefly: Negative Log of ED50 used to inhibit alpha adrenergic activity in rat aorta. Type of assay: functional. An outline of the steps: as §1

In the case of `CN1CC[N+](C)=C1Cc1ccc(O)c(O)c1.Cl.F[B-](F)(F)F`, the pED50 in the assay listed under Rattus norvegicus [1] is recorded as 5.54. In addition, the IA in the assay listed under Rattus norvegicus [2] is 0.81.

Take `Cl.Oc1ccc(CC2=NCCN2)cc1O`: the pED50 in the assay listed under Rattus norvegicus [1] came to 8.59. In addition, the IA in the assay listed under Rattus norvegicus [2] turned out to be 1.

As to `C[C@@H]1CN=C(Cc2ccc(O)c(O)c2)N1.Cl`, the pED50 in the assay listed under Rattus norvegicus [1] was found to be 6.29. For the same compound, in the assay listed under Rattus norvegicus [2], the IA stood at 0.74.

For `Cl.Oc1ccc(CC2=NC[C@H](Cc3ccccc3)N2)cc1O`, the pED50 in the assay listed under Rattus norvegicus [1] came to 4.33. The same compound had an IA in the assay filed under Rattus norvegicus [2] of 1.

In turn, `Cl.Oc1ccc(CC2=NC[C@@H](Cc3ccccc3)N2)cc1O` returned a pED50 in the assay filed under Rattus norvegicus [1] of 4.44. For the same compound, in the assay filed under Rattus norvegicus [2], the IA is 0.91.

`Cl.Oc1ccc([C@H](O)C2=NCCN2)cc1O`: the pED50 in the assay filed under Rattus norvegicus [1] came to 7.67. The compound further came in with an IA in the assay filed under Rattus norvegicus [2] of 1.

`Cl.Oc1ccc([C@@H](O)C2=NCCN2)cc1O`: the pED50 in the assay listed under Rattus norvegicus [1] came to 8.59. Also, the IA in the assay listed under Rattus norvegicus [2] is given as 1.

Turning to `C[C@H]1CN=C(Cc2ccc(O)c(O)c2)N1.Cl`, the pED50 in the assay listed under Rattus norvegicus [1] stood at 6.32. This compound also registered an IA in the assay filed under Rattus norvegicus [2] of 1.

`CN1CCN=C1Cc1ccc(O)c(O)c1.Cl` returned a pED50 in the assay filed under Rattus norvegicus [3] of 5.84. This compound displayed an IA in the assay filed under Rattus norvegicus [2] of 0.85.
